Only some compounds are listed: those with a hit (about 2.6% of all), similar ones and a draw of the others.
ASAP1 GAP inh: blocks human ASAP1-stimulated Arf1 GTP hydrolysis; GDP FP detection; inhibition, % at 16.5 µM; AID 624377; Q9ULH1; 360,000 tested, 0.19% active; in the data active = inhibition above about 25%
Target sequence (Q9ULH1 325-724 limits assumed): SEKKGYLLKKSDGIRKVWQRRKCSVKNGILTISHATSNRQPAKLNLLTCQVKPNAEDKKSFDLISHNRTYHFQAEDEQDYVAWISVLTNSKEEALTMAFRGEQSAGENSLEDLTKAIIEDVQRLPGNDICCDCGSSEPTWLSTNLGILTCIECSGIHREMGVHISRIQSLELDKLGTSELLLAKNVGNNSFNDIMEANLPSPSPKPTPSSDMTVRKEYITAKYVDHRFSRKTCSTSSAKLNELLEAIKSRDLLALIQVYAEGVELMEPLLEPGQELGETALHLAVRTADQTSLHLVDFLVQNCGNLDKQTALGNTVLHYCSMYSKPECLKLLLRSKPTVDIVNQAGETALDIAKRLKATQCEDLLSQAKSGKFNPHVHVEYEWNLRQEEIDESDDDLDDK
SMARCA2 activ: increases SMARCA2 function in MMTV reporter cells; MG213 cells, MMTV-luciferase reporter, dexamethasone, overnight; activation, % at 9.1 µM; 370,000 tested, 1% active; AID 652017; in the data active = activation above about 7.8%
ARFGAP1 inhibitor: inhibits rat ARF GTPase activating protein 1. Q62848. inhibition, % at 16.5 µM. 360,000 tested, 0.26% active. AID 651572. Arfgap1-stimulated ARF1 GTP hydrolysis, GDP FP detection;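 active = inhibition above a per-plate limit, mean inhibition of low control wells plus 3 SD, cut at about 25% in these data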
Target sequence (Q62848 1-136 limits assumed): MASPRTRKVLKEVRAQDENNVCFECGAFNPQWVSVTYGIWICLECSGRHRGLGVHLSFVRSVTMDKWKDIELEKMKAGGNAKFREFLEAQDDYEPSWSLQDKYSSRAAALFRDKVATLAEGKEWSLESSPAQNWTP
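Material: rat Arfgap1 GAP domain (His6, aa 1-136), purified enzyme. Also added: human ARF1(Δ1-17)-GTP substrate. Compound dosing: 16.5 µM single point, 1.26% DMSO. Timing: enzyme reaction 120 min at 25 °C after 20 min preincubation. Signal: GDP detection by fluorescence polarization. Read-out basis: percent inhibition of GAP-stimulated GDP formation, scaled between DMSO and no-Arfgap1 medians.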
esBAF inh: blocks esBAF chromatin remodeling in mouse ES cells | reporter increase, % at 12.5 µM | AID 602393 | 350,000 tested, 2% active | Bmi1-luciferase knock-in reporter, 24 h; 100% = twice the neutral-well signal; in the data active = activation above about 40%; inconclusive = no clear call, values can overlap the other calls;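 note: a rise in the Bmi1 reporter signal indicates esBAF inhibition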
SMARCA2 conf: SMARCA2 activation, confirmation screen; 3,500 tested, 30% active; MG213 cells, MMTV-luciferase with dexamethasone, luminescence, overnight; MG213 cells expressing E1A, Rb sequestered; DMSO wells 0%, reference activator 100%; shares compounds with SMARCA2 activ; activation, % at 9.1 µM;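 active = activation above its plate's cutoff, the mean activation of tested wells plus 3 SD, cut at about 7.9% in these data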
VP16 Luc act: GAL4-VP16 reporter activation counter-screen. shares compounds with SMARCA2 activ. HEK293 GAL4-VP16 pG5luc reporter, luciferase luminescence; scaled: DMSO wells 0%, SAHA wells 100%. activation, % at 9.1 µM. 3,500 tested, 41% active. AID 686939;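 active = activation above the solvent-only control well mean plus 3 SD, averaged across control plates, cut at about 5.2% in these data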
Each line names hits and unclear results; the compound was inactive in the other large screens (follow-up assays come after a bar, where shown); ! = not confirmed by another sample.

O=C(c1cccnc1)N1C[C@H]2[C@@H](c3ccccc31)[C@@H](CO)N2C(=O)C1CCCCC1	none (no result: ASAP1 GAP inh, SMARCA2 activ, ARFGAP1 inhibitor)
Cc1ccnc(Nc2nc(-c3ccc(F)cc3)cs2)c1	none
COc1ccc(S(=O)(=O)Nc2cccc3c2O[C@@H](CN(C)Cc2ccc4c(c2)OCO4)[C@@H](C)CN([C@@H](C)CO)C3=O)cc1	none (no result: ASAP1 GAP inh, SMARCA2 activ, ARFGAP1 inhibitor)
O=c1[nH]cnc2cc(-c3ccc(Br)cc3)sc12	SMARCA2 activ 10.5 | SMARCA2 conf inactive | VP16 Luc act inactive
O=C(Nc1nc2c(F)cc(F)cc2s1)c1ccco1	none
COc1cccc(-c2cc(NC=O)c3ncc(-c4cccc(C(=O)N(C)C)c4)n3c2)c1	none
C=C(C)CSc1nnc(-c2ccc(OC)cc2)n1N	SMARCA2 activ 9.5 | SMARCA2 conf inactive | VP16 Luc act inactive
Cc1ccc(NC(=S)N/C(=N/S(=O)(=O)c2ccccc2)c2ccccc2)cc1	SMARCA2 activ 9.7!, esBAF inh 55 | SMARCA2 conf inactive | VP16 Luc act 5.8
Cc1cccc(CN(C)C[C@H]2OCc3cn(nn3)CCCC(=O)N([C@H](C)CO)C[C@H]2C)c1	none (no result: ASAP1 GAP inh, SMARCA2 activ, ARFGAP1 inhibitor)
O=C(CCc1nnc(-c2ccc(-c3ccccc3)cc2)o1)N1CCCCC1	none (no result: esBAF inh)
COc1cc(/C=N/Nc2ccccn2)ccc1O	SMARCA2 activ 9.6 (no result: esBAF inh) | SMARCA2 conf inactive | VP16 Luc act 10
ClC(Cl)(c1nnnn1-c1ccccc1)c1nnnn1-c1ccccc1	SMARCA2 activ 23.6 | SMARCA2 conf inactive | VP16 Luc act inactive
CCOc1ccc(NC(=O)c2cnsn2)cc1	SMARCA2 activ 8.1 | SMARCA2 conf 14.3 | VP16 Luc act inactive
CC(=O)Nc1cc(-c2ccc(F)cc2)[nH]n1	SMARCA2 activ 11 (no result: esBAF inh) | SMARCA2 conf inactive | VP16 Luc act inactive
Cc1cc(N2CCOCC2)nc2ccc(NC(=O)CCC(=O)N3CCN(c4ccc(F)cc4)CC3)cc12	none
CS(=O)(=O)Nc1ccc(C(=O)Nc2ccc3ccccc3c2)cc1	SMARCA2 activ 8.4 | SMARCA2 conf 16 | VP16 Luc act 7.2
Cc1ccc(NC(=O)c2ccc([N+](=O)[O-])o2)cc1S(=O)(=O)N1CCOCC1	SMARCA2 activ 17.0 (no result: esBAF inh) | SMARCA2 conf 14.4 | VP16 Luc act inactive
C[C@H]1CN([C@@H](C)CO)C(=O)c2cc(C#Cc3ccccn3)cnc2O[C@H]1CN(C)C(=O)c1ccccn1	none (no result: ASAP1 GAP inh, SMARCA2 activ, ARFGAP1 inhibitor)
NC(=O)c1ccccc1N/C=C/C(=O)c1ccccc1	SMARCA2 activ 8.0 | SMARCA2 conf 11.4 | VP16 Luc act 9.8
O=C(c1cccc([N+](=O)[O-])c1)N(c1ccccn1)c1ccccn1	SMARCA2 activ 8.0 (no result: esBAF inh) | SMARCA2 conf inactive | VP16 Luc act inactive
COc1cccc(NC(=O)CCc2c(C)nn(-c3ccc(N4CCOCC4)nn3)c2C)c1	SMARCA2 activ 10.6 | SMARCA2 conf inactive | VP16 Luc act inactive
COc1ccc(NC(=O)C2C(c3ccc4c(c3)OCO4)=Nc3ccccc3N2C(=O)c2cccc(C(F)(F)F)c2)cc1 (stereo not drawn)	none (no result: esBAF inh)
Cc1ccc2c(c1)N(CC(=O)NCC(C)c1ccccc1)C(=O)c1cccnc1O2 (stereo not drawn)	SMARCA2 activ 12 | SMARCA2 conf inactive | VP16 Luc act inactive
c1ccc2c(c1)nnn2-c1ncnc2sccc12	SMARCA2 activ 12 | SMARCA2 conf 9.9 | VP16 Luc act inactive
COc1ccc(NS(=O)(=O)c2cccc(C(=O)NNC(=O)CNC(=O)c3ccccc3F)c2)cc1	SMARCA2 activ 8.2 | SMARCA2 conf inactive | VP16 Luc act inactive
CC(NC(=O)c1cc(COc2ccccc2)on1)c1nccs1 (stereo not drawn)	SMARCA2 activ 10.2, esBAF inh 64.4 | SMARCA2 conf inactive | VP16 Luc act 15.1
Cc1cccc(C)c1NC(=O)CSc1nnc(-c2cccnc2)o1	none (no result: esBAF inh)
CCC(=O)N1[C@H](CO)[C@@H](c2ccccc2)[C@@H]1CNC(=O)CN1CCOCC1	none (no result: ASAP1 GAP inh, SMARCA2 activ, ARFGAP1 inhibitor)
C/C(N)=C(/C#N)C(=O)CSc1cc(C)c2cc(C)cc(C)c2n1	SMARCA2 activ 8.5 | SMARCA2 conf inactive | VP16 Luc act inactive
O=[N+]([O-])c1ccccc1Nc1nc(-c2cccnc2)cs1	SMARCA2 activ 9.2 | SMARCA2 conf 9.6 | VP16 Luc act 7.7
Cc1nc(C)c(-c2csc(Nc3ccccn3)n2)s1	none
COc1ccc(NC(=O)Nc2cccc3c2O[C@H](CN(C)C(=O)Nc2ccccc2)[C@H](C)CN([C@@H](C)CO)C3=O)cc1	none (no result: ASAP1 GAP inh, SMARCA2 activ, ARFGAP1 inhibitor)
CO[C@H](CN(C)S(=O)(=O)c1cccc(Cl)c1)[C@@H](C)CN([C@H](C)CO)S(=O)(=O)c1cccc(Cl)c1	none (no result: ASAP1 GAP inh, SMARCA2 activ, ARFGAP1 inhibitor)
C=CCc1cccc(/C=N/NC(=O)c2ccccc2Br)c1O	none (no result: esBAF inh)
NC(=O)c1ccsc1NC(=O)c1coc2ccccc2c1=O	SMARCA2 activ 9.0 (no result: esBAF inh) | SMARCA2 conf 22.7 | VP16 Luc act 8.9
Cc1ccc(C(=O)CC(=O)c2ccc(C)cc2O)cc1	none
O=C(COC(=O)c1cccc(O)c1)c1ccccc1	SMARCA2 activ 8.5 | SMARCA2 conf 13.2 | VP16 Luc act inactive
O=C(Cc1ccccc1F)Nc1ccc2c(c1)CCC2	SMARCA2 activ 12, esBAF inh 72 | SMARCA2 conf inactive | VP16 Luc act 6.6
Cc1ccc(NC(=S)c2ccncc2)cc1	none
COc1ccc(C(=O)NCCCN2CCCC2=O)cc1	SMARCA2 activ 8.0 | SMARCA2 conf inactive | VP16 Luc act inactive
CCCc1nc2oc3c(NCCCN(C)C)ncnc3c2c2c1CCCC2	SMARCA2 activ 19 (no result: esBAF inh) | SMARCA2 conf 19 | VP16 Luc act inactive
COc1ccc(-c2csc(C(O)c3ccc(F)cc3)n2)cn1 (stereo not drawn)	SMARCA2 activ 8.1 | SMARCA2 conf inactive | VP16 Luc act inactive
CC1(C)Cc2c(sc(NC(=O)COc3cccc4ccccc34)c2C#N)C(C)(C)N1	SMARCA2 activ 54 | SMARCA2 conf 41 | VP16 Luc act inactive
C[C@@H]1CCCCO[C@H](CN(C)C(=O)NC2CCCCC2)[C@H](C)CN([C@H](C)CO)C(=O)c2cc(NC(=O)NC3CCCCC3)ccc2O1	none (no result: ASAP1 GAP inh, SMARCA2 activ, ARFGAP1 inhibitor)
CCCC(=O)Nc1ccc2c(c1)C(=O)N(C)[C@H]1CC[C@H](CC(=O)NCc3ccccc3Cl)O[C@@H]1CO2	none (no result: ASAP1 GAP inh, SMARCA2 activ, ARFGAP1 inhibitor)
O=C(CSc1nnc(-c2ccccn2)o1)Nc1ccccc1Cl	SMARCA2 activ 8.0 | SMARCA2 conf 13.3 | VP16 Luc act 11.7
CCC1(c2ccc(Cl)cc2)NC(=S)N(c2ccc(C)c(C)c2)N1 (stereo not drawn)	none (no result: esBAF inh)

Screens deposited in PubChem by several laboratories.
